Data: ChEMBL document CHEMBL1152594, “The design and optimization of a series of 2-(pyridin-2-yl)-1H-benzimidazole compounds as allosteric glucokinase activators” (Bioorg Med Chem, 2009)
Calls of active or inactive are those of the source. The calls are words filed in the database; no cut-off is given here.

Legend:
Hexokinase-4 [1] = target: T1, Hexokinase-4 (Homo sapiens, UniProt P35557); experiment: Activation of human liver glucokinase expressed in Escherichia coli at 2.5 mM glucose concentration by glucose-6-phosphate coupled continuous spectrophotometric assay
T1 sequence (P35557 whole entry): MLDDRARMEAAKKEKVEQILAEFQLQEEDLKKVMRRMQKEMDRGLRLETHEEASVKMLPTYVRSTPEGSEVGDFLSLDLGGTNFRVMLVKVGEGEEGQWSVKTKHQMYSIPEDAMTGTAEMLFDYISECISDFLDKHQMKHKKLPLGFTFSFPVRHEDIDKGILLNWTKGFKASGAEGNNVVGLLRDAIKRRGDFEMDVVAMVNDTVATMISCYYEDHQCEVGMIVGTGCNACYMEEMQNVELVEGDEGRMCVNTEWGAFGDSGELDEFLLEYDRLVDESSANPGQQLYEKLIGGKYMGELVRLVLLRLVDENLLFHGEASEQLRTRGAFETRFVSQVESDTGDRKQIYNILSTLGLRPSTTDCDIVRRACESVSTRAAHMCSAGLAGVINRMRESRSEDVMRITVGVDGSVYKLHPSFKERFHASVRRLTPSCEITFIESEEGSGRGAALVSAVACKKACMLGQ

Mus musculus = experiment: Hypoglycemic efficacy in high-fat diet-induced mouse assessed as acute glucose lowering at 10 mg/kg, po; type: functional, organism-based; parameters: dose 10 mg/kg
Method in brief: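 They received compound orally in 0.5% methylcellulose vehicle, or vehicle alone. Blood glucose was measured just before dosing and at 1, 2, 3 and 4 h after.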

Hexokinase-4 [2] = target: T1, Hexokinase-4; experiment: Activation of human liver glucokinase expressed in Escherichia coli at 10 mM glucose concentration by glucose-6-phosphate coupled continuous spectrophotometric assay
[3] = Cmax in Beagle dog at 0.3 mg/kg, iv and 1 mg/kg, po; conditions: in vivo
[4] = Cmax in Sprague-Dawley rat at 1 mg/kg, iv and 3 mg/kg, po; type: ADME, organism-based; conditions: in vivo
Method in brief: (§1)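 Male SD rats received 1 mg/kg iv or 3 mg/kg po. Plasma AUC, Cmax, T1/2, CLp and oral bioavailability (F) were derived from these dosings.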

[5] = Half life in Beagle dog at 0.3 mg/kg, iv and 1 mg/kg, po; conditions: in vivo
[6] = Half life in Sprague-Dawley rat at 1 mg/kg, iv and 3 mg/kg, po; type: ADME, organism-based; conditions: in vivo
Method in brief: as §1

[7] = Oral bioavailability in Sprague-Dawley rat at 3 mg/kg, po; type: ADME, organism-based; conditions: in vivo
Method in brief: as §1

Rattus norvegicus [8] = experiment: Hypoglycemic efficacy in Wistar rat assessed as reduction in area under the glucose curve at 1 mg/kg, po by oral glucose tolerance test; type: functional; parameters: scale not given: the % may be the effect or the level left
Method in brief: (§2)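 In the Wistar rat OGTT, the compound was given orally. […] Groups were compared by one-way ANOVA followed by Dunnett's test, with significance at p < 0.05.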

Rattus norvegicus [9] = experiment: Hypoglycemic efficacy in Wistar rat assessed as reduction in area under the glucose curve at 3 mg/kg, po by oral glucose tolerance test; type: functional; parameters: scale not given: the % may be the effect or the level left
Method in brief: as §2

[10] = Plasma clearance in Sprague-Dawley rat at 1 mg/kg, iv and 3 mg/kg, po; type: ADME, organism-based
Method in brief: as §1

[11] = AUC in Sprague-Dawley rat at 1 mg/kg, iv and 3 mg/kg, po; type: ADME, organism-based; conditions: plasma
Method in brief: as §1

[12] = AUC in Beagle dog at 0.3 mg/kg, iv and 1 mg/kg, po; conditions: plasma
[13] = Oral bioavailability in Beagle dog at 1 mg/kg, po; conditions: in vivo

| Structure (SMILES) | EC50 (Hexokinase-4 [1]) | Activity (Mus musculus) | EC50 (Hexokinase-4 [2]) | other results |
| --- | --- | --- | --- | --- |
| CCS(=O)(=O)c1ccc(Oc2cc3nc(-c4ccccn4)[nH]c3cc2CN(C)C(C)=O)cc1 | 0.3 µM | Active | 0.07 µM |  |
| CCS(=O)(=O)c1ccc(Oc2cc3nc(-c4ccccn4)[nH]c3cc2Cn2ccnc2)cc1 | 0.43 µM |  | 0.12 µM |  |
| CCS(=O)(=O)c1ccc(Oc2cc3nc(-c4ccccn4)[nH]c3cc2CN2CCCS2(=O)=O)cc1 | 0.46 µM |  | 0.09 µM |  |
| CCS(=O)(=O)c1ccc(Oc2cc3nc(-c4ccccn4)[nH]c3cc2CNC(C)=O)cc1 | 1.41 µM |  | 0.22 µM |  |
| CCS(=O)(=O)c1ccc(Oc2cc3nc(-c4ccccn4)[nH]c3cc2CN2C(=O)COC2=O)cc1 | 0.09 µM | inactive | 0.02 µM |  |
| CCS(=O)(=O)c1ccc(Oc2cc3nc(-c4ccccn4)[nH]c3cc2Cc2nnnn2C)cc1 | 0.41 µM |  | 0.07 µM |  |
| CCS(=O)(=O)c1ccc(Oc2cc3nc(-c4ccccn4)[nH]c3cc2CN2CCOC2=O)cc1 | 0.25 µM | inactive | 0.06 µM |  |
| CCS(=O)(=O)c1ccc(Oc2cc3nc(-c4ccccn4)[nH]c3cc2CN2C(=O)CN(C)C2=O)cc1 | 0.18 µM |  | 0.06 µM |  |
| CCS(=O)(=O)c1ccc(Oc2cc3[nH]c(-c4ccccn4)nc3cc2CCC(=O)N(C)C)cc1 | 0.62 µM |  | 0.12 µM |  |
| CCS(=O)(=O)c1ccc(Oc2cc3nc(-c4ccccn4)[nH]c3cc2CN2CCN(C)C2=O)cc1 | 0.32 µM |  | 0.08 µM |  |
| CCN(Cc1cc2nc(-c3ccccn3)[nH]c2cc1Oc1ccc(S(=O)(=O)CC)cc1)C(C)=O | 0.5 µM |  | 0.11 µM |  |
| CCS(=O)(=O)c1ccc(Oc2cc3nc(-c4ccccn4)[nH]c3cc2CN2CCCC2=O)cc1 | 0.35 µM | Active | 0.06 µM |  |
| CCS(=O)(=O)c1ccc(Oc2cc3nc(-c4ccccn4)[nH]c3cc2CN2CCCC2)cc1 | > 5 µM |  | > 5 µM |  |
| CCS(=O)(=O)c1ccc(Oc2cc3nc(-c4ccccn4)[nH]c3cc2CN2CCNC2=O)cc1 | > 5 µM |  | > 5 µM |  |
| CCS(=O)(=O)c1ccc(Oc2cc3nc(-c4ccccn4)[nH]c3cc2CN2C(=O)CCC2=O)cc1 | 0.16 µM | Active | 0.04 µM | Cmax [3]: 400 nM; Cmax [4]: 400 nM; half-life [5]: 6.4 h; half-life [6]: 0.6 h; bioavailability [7]: 16%; Activity (Rattus norvegicus [8]): 19%; Activity (Rattus norvegicus [9]): 27%; clearance [10]: 32 mL/min/kg; AUC [11]: 0.5 µM·h; AUC [12]: 4 µM·h; bioavailability [13]: 41% |
| CCS(=O)(=O)c1ccc(Oc2cc3nc(-c4ccccn4)[nH]c3cc2CN2CCOCC2=O)cc1 | 0.28 µM |  | 0.1 µM |  |
